Data on eight compounds can be found in ChEMBL document CHEMBL1152741, “Discovery, design, and synthesis of anti-metastatic lead phenylmethylene hydantoins inspired by marine natural products” (Bioorg Med Chem, 2009).

The structures appear in SMILES notation. pEC50: −log10 of the molar value. Active and inactive are the calls of the source. The rule behind the calls is not given here.

A short description of assay [1]: Antimetastatic activity against human PC3M cells expressing CTR assessed as reduction in migration area at 200 uM after 48 hrs by spheroid disaggregation assay. In kind it is functional, PC-3M. An outline of the steps: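 PC-3M-CT+ cells (which secrete calcitonin and carry CTR) are formed into spheroids from 5 × 10^4/mL cells in serum-free RPMI 1640. Plates are rocked 2 days at 37°C, giving spheroids of 150–300 μm. Single spheroids are placed on ECM-coated wells in serum-free medium, with t = 0 set at 1 h. They are photographed, kept 48 h at 37°C, then fixed and Diff-Quik stained. Radial migration distance is measured by micrometer after subtracting the initial diameter. Compounds are tested at 200 μM.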

Assay [2] has as its system PC-3M. As to the kind of experiment: Antiinvasive activity in human PC3M cells expressing CTR assessed as change in core spheroid at => 100 uM after 48 hrs by spheroid disaggregation assay. In kind it is functional, cell-based.
The nature of assay [3]: Antiinvasive activity in human PC3M cells expressing CTR assessed as inhibition of calcitonin-induced cell migration after 24 hrs by spheroid disaggregation assay. To be noted: PC-3M. The class given is functional, cell-based.
In assay [4] the test system is PC-3M. The assay is described as follows: Cytotoxicity against human PC3M cells assessed as cell viability up to 50 uM by MTT assay. The class given is functional, cell-based.

As for `O=C1NC(=O)/C(=C/c2cccc(-c3ccccc3)c2)N1`, the Activity in assay [1] is 76 um. Further, the result in assay [2] was inactive.
Consider `O=C1NC(=O)/C(=C/c2ccc(O)cc2)N1` [4-HYDROXYPHENYLMETHYLENE HYDANTOIN], for which the outcome in assay [2] and in assay [4] was inactive. Further, the pEC50 in assay [3] is 3.82.
As for `O=C1NC(=O)/C(=C/c2ccc(-c3cccs3)cc2)N1`, the Activity in assay [1] turned out to be 39 um. In addition, in assay [2], the result was inactive.
As for `O=C1NC(=O)/C(=C/c2ccccc2-c2cccs2)N1`, the Activity in assay [1] was determined as 50 um. For the same compound, the outcome in assay [2] was inactive.
On to `CCSc1ccc(/C=C2\NC(=O)NC2=O)cc1`, for which the Activity in assay [1] was 15.5 um. Besides, in assay [2], the result was inactive. The pEC50 in assay [3] is 4.52.
On to `O=C1NC(=O)/C(=C/c2ccccc2-c2ccccc2)N1`, for which the Activity in assay [1] amounted to 56 um. Also, the outcome in assay [2] was inactive.
Regarding `N#Cc1cccc(/C=C2\NC(=O)NC2=O)c1`, the Activity in assay [1] stood at 195 um. Also, the outcome in assay [2] was inactive.
With `Cc1ccc(/C=C2\NC(=O)NC2=O)c(F)c1F`, the Activity in assay [1] turned out to be 175 um. The outcome in assay [2] was inactive.

Usually pEC50 stands for −log10 of the EC50, conventionally taken in molar units.
